Article PMC4070457 (Drugs in R&D, 2014)

How the values were obtained:
[1] = Pharmacokinetics of FA after IV and oral; assay type: in vivo, Sprague-Dawley rats; details: for clearance: Sprague-Dawley, rat, serum, iv
[2] = Tolerability / toxicity observation during the pharmacokinetic studies; assay type: in vivo, Sprague-Dawley rats
Summary of the method: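 Male Sprague-Dawley rats with jugular catheters were watched for toxic signs, including chromodacryorrhea, while on the pharmacokinetic study. Nine rats each received 25 mg/kg IV and 25 mg/kg PO (gavage) in saline, with sampling to 8 h. Separate IV dosing was at 10, 25 and 75 mg/kg. Animals were killed in a CO2 chamber after each study.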

[3] = oral 20 mg/kg, acyl carbon radiolabelled FA; cited from earlier work
[4] = cited from earlier work
[5] = cited from earlier work; remark: listed apart in the source
HNSCC = details: oral dose of 25 mg/kg per day; cited from earlier work

Q: Which “time until FA serum concentration fell below the lower limit of quantitation (10 µM)” value ([1]; 25 mg/kg IV or PO, all animals) does the source give for CCCCc1ccc(C(=O)O)nc1 [fusaric acid, 5-butlypicolinic acid] here?
A: ≤ 4 h

Q: And the “Vd (apparent volume of distribution)” value ([1]; 25 mg/kg oral, average)?
A: 182 ± 27 mL

Q: And the clearance ([1]; 10 mg/kg, 10 mg/kg IV)?
A: 0.783 mL/min

Q: And the clearance ([1]; 25 mg/kg, 25 mg/kg IV)?
A: 1.35 mL/min

Q: What about the “Toxicity (i.e., chromodacyrea)” value ([2]; 25 mg/kg IV and PO, nine animals) of the same compound?
A: not observed

Q: What about the adverse effects ([2]; IV doses of 10, 25, and 75 mg/kg) of the same compound?
A: no adverse effects observed

Q: And the “calculated FA concentration at peak radioactivity” value [3]?
A: 42 ± 7.4 µg/mL

Q: What about the “FA excreted unchanged in the urine” value [4] of the same compound?
A: < 5%

Q: And the “dose at which adverse effects were observed” value [5]?
A: 100 mg/kg

Q: What about the “efficacy toward HNSCC” value (HNSCC) of the same compound?
A: efficacious
